Data reported in ChEMBL document CHEMBL1955847, “2-Morpholinoisoflav-3-enes as flexible intermediates in the synthesis of phenoxodiol, isophenoxodiol, equol and analogues: vasorelaxant properties, estrogen receptor binding and Rho/RhoA kinase pathway inhibition” (Bioorg Med Chem, 2012).
Calls of active or inactive are those of the source. The rule behind the calls is not given here.

What was measured:
Estrogen receptor = biological target: T1, Estrogen receptor (Rattus norvegicus, UniProt P06211); test: Displacement of [3H]estradiol from rat uterine cytosolic estrogen receptor
T1 sequence (P06211 whole entry): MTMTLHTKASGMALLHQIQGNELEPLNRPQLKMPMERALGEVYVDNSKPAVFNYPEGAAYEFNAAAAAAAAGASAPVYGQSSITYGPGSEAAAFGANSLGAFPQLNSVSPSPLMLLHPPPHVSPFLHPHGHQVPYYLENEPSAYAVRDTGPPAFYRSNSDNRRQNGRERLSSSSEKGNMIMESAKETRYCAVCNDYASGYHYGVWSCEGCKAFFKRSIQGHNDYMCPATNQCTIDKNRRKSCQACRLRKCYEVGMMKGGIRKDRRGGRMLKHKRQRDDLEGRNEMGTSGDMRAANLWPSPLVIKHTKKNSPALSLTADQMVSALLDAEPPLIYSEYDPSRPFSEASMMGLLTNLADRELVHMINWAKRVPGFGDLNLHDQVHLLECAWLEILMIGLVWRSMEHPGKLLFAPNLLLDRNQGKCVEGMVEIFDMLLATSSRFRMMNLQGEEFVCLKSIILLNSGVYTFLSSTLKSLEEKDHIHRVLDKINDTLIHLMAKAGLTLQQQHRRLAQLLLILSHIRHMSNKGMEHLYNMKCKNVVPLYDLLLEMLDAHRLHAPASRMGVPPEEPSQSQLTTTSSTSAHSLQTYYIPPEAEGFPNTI
Method in brief: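 Rat uterine cytosol incubated with 0.2 nM [3H]-estradiol in 10 mM Tris (pH 7.4, 1.5 mM EDTA, 10% w/v glycerol, 1 mM PMSF), with and without ICI 182,780 to define binding. Compounds were made from 10 mM DMSO stocks and diluted into buffer, giving 0.1% v/v DMSO at the top concentration and in all lower dilutions.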

Aorta [1] = test: Vasorelaxant activity in Sprague-Dawley rat thoracic aorta assessed as inhibition of U46619-induced GTP RhoA level at 100 uM pretreated for 30 mins measured after 45 mins by spectrometric analysis; format: functional, tissue-based
Method in brief: (§1)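 Male Sprague-Dawley thoracic aortic rings were denuded of endothelium and pretreated 30 min with compound, flavone or vehicle, then contracted with 30 nM U46619. Rings were snap-frozen in liquid N2 and homogenized in lysis buffer, then spun at 12,000g for 15 min at 4 °C. Supernatant was run in a RhoA G-LISA with HRP detection and absorbance read at 490 nm. Triplicate.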

Aorta [2] = test: Vasorelaxant activity in Sprague-Dawley rat thoracic aorta assessed as inhibition of U46619-induced vascular tension at 100 uM pretreated for 30 mins; format: functional, tissue-based
Method in brief: (§2)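 Male Sprague-Dawley thoracic aortic rings were held in Krebs-bicarbonate at 37 °C, pH 7.4, gassed with 95% O2/5% CO2. Rings were pretreated 30 min with compound or vehicle, then contracted with 30 nM U46619, and vascular tension was recorded. Final DMSO was 0.1%. n = 2, run in duplicate.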

Aorta [3] = test: Vasorelaxant activity in Sprague-Dawley rat thoracic aorta assessed as inhibition of phenylephirne-induced contraction in presence of 0.1 uM estrogen receptor antagonist ICI 182780; format: functional, tissue-based
Aorta [4] = test: Vasorelaxant activity in Sprague-Dawley rat thoracic aorta assessed as inhibition of phenylephirne-induced contraction at highest concentration; format: functional, tissue-based
Method in brief: (§3)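 Aortic rings 2–3 mm long from male Sprague-Dawley rats were bathed in Krebs-bicarbonate at 37 °C, pH 7.4, aerated with 95% O2/5% CO2, and equilibrated 1 h at 1 g resting tension. Rings were maximally contracted with KPSS (122.7 mM KCl) and re-equilibrated, then given submaximal phenylephrine. Endothelium was checked with acetylcholine, and cumulative concentration-response curves were run. DMSO was at most 0.1%. n = 3–5.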

Aorta [5] = test: Vasorelaxant activity in Sprague-Dawley rat thoracic aorta assessed as inhibition of phenylephirne-induced contraction; format: functional, tissue-based; method in brief: as §3
Aorta [6] = test: Vasorelaxant activity in Sprague-Dawley rat thoracic aorta assessed as inhibition of U46619-induced vascular tension at 300 uM pretreated for 30 mins; format: functional, tissue-based; method in brief: as §2
Aorta [7] = test: Vasorelaxant activity in Sprague-Dawley rat thoracic aorta assessed as inhibition of U46619-induced GTP RhoA level at 300 uM pretreated for 30 mins measured after 45 mins by spectrometric analysis; format: functional, tissue-based; method in brief: as §1

Row | Compound | pIC50 (Estrogen receptor) | Activity (Aorta [1]) | Activity (Aorta [2]) | Activity (Aorta [3]) | Activity (Aorta [4]) | IC50 (Estrogen receptor) [nM] | Activity (Aorta [5]) | Activity (Aorta [6]) | Activity (Aorta [7])
1 | c1ccc(C2COc3ccccc3C2)cc1 (stereo unspecified) | > 5 | Active | Active | inactive | Active |  |  |  | 
2 | Oc1ccc(C2COc3ccccc3C2)cc1 (stereo unspecified) |  | Active | Active |  |  | 7590 | Dose-dependent effect |  | 
3 | O=c1cc(-c2ccccc2)oc2ccccc12 |  |  |  |  |  |  |  | Active | Active
4 | C[C@]12CC[C@@H]3c4ccc(O)cc4C[C@@H](CCCCCCCCC[S+]([O-])CCCC(F)(F)C(F)(F)F)[C@H]3[C@@H]1CC[C@@H]2O (stereo partly specified) [FULVESTRANT] |  |  |  |  |  | 5.89 |  |  | 
5 | Oc1ccc(C2=COc3cc(O)ccc3C2)cc1 [ISOPHENOXODIOL] |  |  |  |  |  | 234 | Dose-dependent effect |  | 
6 | Oc1ccc2c(c1)OCC(c1ccccc1)C2 (stereo unspecified) |  | Active | Active |  |  | 3630 | Dose-dependent effect |  | 
7 | Oc1ccc(C2COc3cc(O)ccc3C2)cc1 (racemic) |  | Active | Active |  |  | 1660 | Dose-dependent effect |  | 
8 | Oc1ccc(C2=Cc3ccc(O)cc3OC2)cc1 [IDRONOXIL] |  | Active | Active |  |  | 661 | Dose-dependent effect |  | 
